Screening data as filed in PubChem.
TAG inh: reduces triacylglycerol accumulation in H9c2 cells. hit rate 0.66% among 230,000. inhibition, % at 12.5 µM. Nile Red lipid (TAG) fluorescence; cells loaded with 200 µM oleic acid;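 active = pattern-corrected inhibition of lipid staining of at least 50% with the nuclear-stain viability signal not falling by more than 50%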
697 NFkB inh: lowers PMA/ionomycin-induced NF-kB signal in 697 B cells. 697 B-cell NF-kB luciferase reporter, 16 h. inhibition, % at 4 µM. hit rate 0.33% among 330,000; in the data active = inhibition above about 35%
aSyn 5UTR inh: MLPCN primary screen, SNCA 5' untranslated region; alpha-synuclein 5'UTR reporter, inhibitor activity; inhibition, % (tested at 7.5 µM); hit rate 0.82% among 300,000; in the data active = inhibition above about 60%; inconclusive = no clear call, values can overlap the other calls;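 note: H4 neuroglioblastoma cells stably carrying SNCA 5'UTR luciferase fusion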
Hep lipid drop: modulators of hepatic lipid droplet formation. inhibition, % at 6.5 µM. hit rate 0.4% among 240,000. AML12 mouse hepatocytes, oleate lipid droplets, BODIPY imaging;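 active = lipid droplet intensity inhibited by at least 50%, with more than 500 cells counted; inconclusive = wells with under 300 cells, treated as cytotoxic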
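Test system: AML12 mouse liver cells; schedule: overnight exposure; technique: high-content imaging of BODIPY-stained droplets and DAPI nuclei; read-out: % inhibition of corrected integrated BODIPY droplet signal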
Jurkat NFkB inh: inhibitors of the PMA/ionomycin-induced NF-kB reporter in Jurkat cells; PMA/ionomycin-induced NF-kB luciferase reporter, luminescence; inhibition, % at 4 µM; hit rate 0.53% among 330,000; in the data active = inhibition above about 50%
APP 5UTR inh: APP translation inhibition; hit rate 0.82% among 190,000; inhibition, % at 2 µM; AID 1285; SH-SY5Y APP 5'UTR-luciferase reporter, luminescence;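 active = inhibition above a set limit, derived from the sample mean plus 3 SD, cut at about 45% in these data; inconclusive = one replicate passes the limit while the other fails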
Jurkat NFkB conf: lowers PMA/ionomycin-induced NF-kB signal in Jurkat cells; AID 435020; hit rate 27% among 2,700; Jurkat NF-kB luciferase, 16 h; inhibition, % at 4 µM; shares compounds with Jurkat NFkB inh;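 active = inhibition reaching about 45% at 4 µM in either replicate, limit read from the data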
A number is an active result; – = inactive; ? = inconclusive; · = no result shown. Compounds with a hit are over-represented: about 1.9% of the library has one in this group of screens.

SMILES	TAG inh	697 NFkB inh	aSyn 5UTR inh	Hep lipid drop	Jurkat NFkB inh	APP 5UTR inh	Jurkat NFkB conf
CC(=O)c1ccc2c(c1)C1C=CCC1C(c1cc3c(cc1Br)OCO3)N2 (stereo unspecified)	–	–	–	·	79.7	·	–
COc1ccccc1C(=O)NCC(=O)N1CC=C(c2ccccc2)CC1	–	–	·	·	–	·	·
CCN(CC)c1ccc(NC(=O)c2cc(OC)cc(OC)c2)c(C)c1	·	–	–	–	60	92	–
Cc1oc2c(c1C(=O)NCc1cccnc1)C(=O)c1ccccc1C2=O	·	–	107	–	88	95	84
Cc1cc(Br)ccc1OCCCCN1CCC(C)CC1	·	–	–	–	–	–	·
CCOc1ccccc1Nc1nnc(SCC(=O)NC(=O)c2cccn2C)s1	–	–	–	–	–	–	·
Cc1cccc(N2CCN(C(=O)c3ccc4c(c3)NC(=O)C(CSCc3cccc(F)c3)N4)CC2)c1C (stereo unspecified)	·	–	–	–	–	·	·
N#Cc1ccc(C=NN2CCCCCC2)cc1	–	·	·	·	·	·	·
Cn1nc(C(C)(C)C)cc1C(=O)NCc1cc(F)cc2c1OCOC2	–	–	–	–	65	·	60
COc1cc(N/N=C/c2ccc(N(C)C)cc2)ncn1	–	–	–	–	–	–	–
CCOC(=O)c1oc2ccc(/C=N/O)c(Cl)c2c1C	–	–	–	–	–	–	·
O=C(NCc1ccccc1)c1c(Cl)nc(Cl)c(Cl)c1Cl	·	–	99.2	–	50.8	·	–
COc1ccc(S(=O)(=O)n2ccc(-c3cnc(-c4ccccc4)s3)n2)cc1	–	–	–	·	–	–	·
CCOc1ccccc1N1CC(O)=C(c2nc3ccccc3s2)C1=N	·	–	–	–	59	92	–
CCCC(=O)Nc1nc2ccc(OC)cc2s1	–	–	–	–	–	–	·
Cc1ccc(-c2onc3ccc(C(=O)O)cc23)cc1	·	–	–	·	52	·	–
O=C(O)c1cc(/C=N\O)ccc1OCc1ccccc1	–	–	–	–	–	–	·
Cc1ccc(OCC(=O)c2cc(C)n(-c3ccccc3)c2C)c([N+](=O)[O-])n1	·	–	68	–	76	–	–
CCOC(=O)c1c(-c2ccccc2)oc2ccc(OCC(O)CNCCN(C)C)cc12 (stereo unspecified)	·	–	–	–	56.0	·	–
Cc1cccc(N/C=C/C(=O)c2cccs2)c1C	·	–	–	–	–	–	–
Cc1ccc(O)c(NC(=O)c2cc(-c3ccccc3)on2)c1	–	–	–	–	86	·	–
Cc1cc(NC(=O)c2ccccc2C)n(-c2cccc(F)c2)n1	·	–	–	–	–	·	·
COc1ccc([N+](=O)[O-])cc1NC(=O)c1ccccc1N(C)S(C)(=O)=O	–	–	–	–	–	–	·
COc1cccc(N2CCN(c3ncnc4c3cnn4-c3ccc(C)cc3C)CC2)c1	–	–	–	·	87	–	70
Cc1ccc2nc(SCC(=O)c3ccccc3)nc(=O)n2c1	–	–	–	·	–	·	–
SMILES	TAG inh	697 NFkB inh	aSyn 5UTR inh	Hep lipid drop	Jurkat NFkB inh	APP 5UTR inh	Jurkat NFkB conf
COc1cccc(C(=O)Nc2nnc(SCC(=O)NC3CCCC3)s2)c1	·	–	–	–	–	·	·
CCCCc1ccc(NC(=O)c2ccc(N(C)S(C)(=O)=O)cc2)cc1	–	–	–	–	50	·	54
CCC1CCCCN1C(=O)c1cc(COc2ccc3ncccc3c2)on1 (stereo unspecified)	–	–	–	–	58	–	60
COc1ccc(/C=N/NC(=O)CCC(=O)Nc2ccccc2)cc1OC	·	–	–	–	–	–	·
COc1ccc(C(=O)/C=C2/C(=O)Nc3ccccc32)c(OC)c1	·	–	–	–	–	·	·
CCOc1ccc2[nH]c3c(N4CCc5ccccc5C4)ncnc3c2c1	–	–	–	–	52	·	–
CC(=O)Nc1ccc(-c2cc3ccccc3o2)cc1	–	–	–	·	–	–	–
COc1cc2nc(CN3CCN(S(=O)(=O)c4ccccc4[N+](=O)[O-])CC3)[nH]c(=O)c2cc1OC	–	·	·	·	·	·	·
C/C=C(/C)C(=O)O[C@@H]1c2c(ccc3ccc(=O)oc23)OC(C)(C)[C@@H]1OC(=O)/C(C)=C\C	–	–	–	–	–	–	·
Cc1nc2ccc(C(=O)N3c4ccccc4CC3C)cc2s1 (stereo unspecified)	–	–	–	–	55.0	–	–
CC(=NCCc1c(C)[nH]c2ccc(OC(F)(F)F)cc12)C1=C(O)CC(c2ccccc2)CC1=O (stereo unspecified)	–	–	–	–	57.0	–	–
O=C1CC(c2ccccc2Br)c2cc3c(cc2N1)CCC3 (stereo unspecified)	·	–	–	–	54.7	–	–
O=C(Nc1ccc(Br)cc1)c1ccc2c(c1)OCO2	–	–	–	–	–	·	–
Cc1cc(OCC(O)CN2CCN(c3ccccn3)CC2)cc(C)c1Cl (stereo unspecified)	·	–	–	–	–	·	·
Cc1noc(/C=C/N(C)C)c1S(=O)(=O)N1CCCC(C(=O)Nc2ccccc2F)C1 (stereo unspecified)	·	–	–	–	–	·	·
COc1ccccc1-c1nc(-c2ccc(Br)cc2)no1	·	–	–	·	–	–	·
O=C(CSc1nnc(-c2csc3c2CCCC3)o1)Nc1ccccc1	–	–	–	·	–	–	–
Cc1cc(F)ccc1S(=O)(=O)NCC(c1cccnc1)N1CCc2ccccc21 (stereo unspecified)	·	–	–	–	–	·	·
CCCN(CC(=O)Nc1ccccc1C)C(=O)CSc1ccccc1C	–	–	·	·	–	·	·
Cc1ccc(O)c(/C=N/NC(=O)c2[nH]ncc2Br)c1	·	–	–	–	–	–	·
Nc1ccc(-c2nc3cc([N+](=O)[O-])ccc3o2)cc1	–	–	–	–	–	·	–
COc1ccc(N(/N=C2\Sc3ccccc3C2=O)C(C)=O)cc1	–	·	–	–	·	–	·
CSc1nccc(-c2nn(-c3ccc(C)cc3)ccc2=O)n1	–	–	–	–	57.6	–	48.8
CCCc1nc2c(=O)n(C)c(=O)nc-2n(C)n1	–	·	·	–	·	–	·
CSc1ccc(CN2C(=O)C(F)(F)Oc3c(C(C)=O)cccc32)cc1	–	·	·	·	·	·	·
SMILES	TAG inh	697 NFkB inh	aSyn 5UTR inh	Hep lipid drop	Jurkat NFkB inh	APP 5UTR inh	Jurkat NFkB conf
Cc1nc(Nc2nc3c(c(=O)[nH]2)CCC3)nc2ccccc12	–	–	126	·	85	·	57
CCC(C)N1C(=O)S/C(=C/c2ccc3c(c2)n(C)c(=O)n3C)C1=O (stereo unspecified)	–	–	–	–	–	–	·
CN(C)CCCN(C(=O)c1cc(-c2cccs2)nc2ccccc12)c1nc2c(F)cccc2s1	–	–	–	–	–	·	·
C=CCSc1nc2ccccc2n1C(=O)/C=C/c1cc(OC)c(OC)c(OC)c1	·	–	–	·	64	58	–
O=S1(=O)c2c(F)cccc2O[C@@H](COCc2ccccc2)CN1CCc1ccc(F)cc1	–	·	·	·	·	·	·
CC(=O)n1cc(C(C[N+](=O)[O-])SCCN)c2ccccc21 (stereo unspecified)	–	–	–	·	–	–	·
CCOC(=O)c1sc2ncc([N+](=O)[O-])cc2c1N	–	–	–	–	–	·	·
